Reference: ChEMBL document CHEMBL4428067, “Drug Discovery against Psoriasis: Identification of a New Potent FMS-like Tyrosine Kinase 3 (FLT3) Inhibitor, 1-(4-((1H-Pyrazolo[3,4-d]pyrimidin-4-yl)oxy)-3-fluorophenyl)-3-(5-(tert-butyl)isoxazol-3-yl)urea, That Showed Potent Activity in a Psoriatic Animal Model” (J Med Chem, 2016)
The source made the active and inactive calls. The calls are words filed in the database; no cut-off is given here.

Experiments:
[1] = target: T1, Receptor-type tyrosine-protein kinase FLT3 (Mus musculus) (UniProt Q00342); assay: Inhibition of FLT3 in Balb/c mouse BMDCs assessed as suppression of FLT3L-induced mDC formation measured as upper right quadrant cells level treated on day 9 post 9 days of FLT3L-stimulation measured after 24 hrs by CD11c PerCP and I-A/I-E (MHC class II) FITC staining based flow cytometric analysis (reference value: 21%); set-up: scale not given: the % may be the effect or the level left
T1 sequence (whole entry): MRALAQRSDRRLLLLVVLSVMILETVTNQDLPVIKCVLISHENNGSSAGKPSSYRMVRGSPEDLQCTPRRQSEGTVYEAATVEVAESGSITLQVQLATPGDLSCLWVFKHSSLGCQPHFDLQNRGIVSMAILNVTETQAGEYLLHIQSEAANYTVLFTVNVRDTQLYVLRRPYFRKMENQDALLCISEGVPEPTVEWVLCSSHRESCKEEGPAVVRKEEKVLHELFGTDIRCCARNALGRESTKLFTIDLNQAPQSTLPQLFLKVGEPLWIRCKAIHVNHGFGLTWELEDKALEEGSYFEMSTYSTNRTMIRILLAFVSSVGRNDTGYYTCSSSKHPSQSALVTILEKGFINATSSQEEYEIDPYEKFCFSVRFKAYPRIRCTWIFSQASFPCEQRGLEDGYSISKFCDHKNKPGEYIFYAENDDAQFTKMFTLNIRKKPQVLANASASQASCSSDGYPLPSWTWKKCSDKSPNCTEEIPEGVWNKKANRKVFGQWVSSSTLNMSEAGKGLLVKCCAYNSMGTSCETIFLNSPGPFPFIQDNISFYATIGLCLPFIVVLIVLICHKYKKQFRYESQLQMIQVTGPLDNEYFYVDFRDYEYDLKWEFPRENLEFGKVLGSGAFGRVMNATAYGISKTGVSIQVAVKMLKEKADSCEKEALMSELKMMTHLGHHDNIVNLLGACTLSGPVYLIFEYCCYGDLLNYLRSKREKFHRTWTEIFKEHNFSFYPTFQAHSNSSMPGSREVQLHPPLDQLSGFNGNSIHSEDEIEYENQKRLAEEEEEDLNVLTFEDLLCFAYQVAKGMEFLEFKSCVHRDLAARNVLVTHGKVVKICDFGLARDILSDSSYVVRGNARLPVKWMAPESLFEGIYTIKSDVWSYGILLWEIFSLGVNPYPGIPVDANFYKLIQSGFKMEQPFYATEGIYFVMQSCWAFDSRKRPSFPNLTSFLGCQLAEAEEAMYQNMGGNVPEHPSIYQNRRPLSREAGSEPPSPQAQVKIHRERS
In short: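 BALB/c bone marrow cells were cultured at 1×10^6/ml with FLT3L in supplemented RPMI-1640 for 9 days. Compound in DMSO or 0.1% DMSO was added on day 9 for 24 h. Cells were stained for 30 min with CD11c PerCP plus B220 FITC (pDC: CD11c+ B220+) or MHC II FITC (mDC: CD11c+ MHC II+), then analysed by flow cytometry. Three independent experiments.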

[2] = target: T1, Receptor-type tyrosine-protein kinase FLT3 (Mus musculus); assay: Inhibition of FLT3 in mouse BMDCs assessed as suppression of STAT5 phosphorylation at 10 and 100 nM treated on day 9 post 9 days of FLT3L-stimulation measured after 1 hr by Western blot analysis
In short: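 Bone marrow cells were cultured 9 days with FLT3L in supplemented RPMI-1640, then exposed to compound or 0.1% DMSO for 1 h on day 9. Whole cells were lysed and immunoblotted with rabbit antibodies to STAT3, STAT5, pSTAT3 and pSTAT5. Three independent experiments.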

Mus musculus [3] = species: Mus musculus; assay: Antipsoriatic activity in K14-VEGF transgenic mouse model of psoriasis assessed as improvement of psoriatic symptoms at 0.05% applied tropically over lesion for continuous 21 days by macroscopic analysis relative to vehicle control; type: functional, organism-based
In short: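 Homozygous K14-VEGF mice, 3–4 months old, with moderate to serious psoriasis. Lesions smeared with cream with or without 0.05% compound for 3 weeks, then observed untreated for another 15 days. Head and neck photographed on days 0, 21 and 36 for macroscopic assessment.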

Mus musculus [4] = species: Mus musculus; assay: Antipsoriatic activity in K14-VEGF transgenic mouse model of psoriasis assessed as reduction in focal parakeratinosis at 0.05% applied tropically over lesion for continuous 29 days by H and E staining method relative to vehicle control; type: functional, organism-based
In short: (§1)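 Homozygous K14-VEGF mice, 3–4 months old, with moderate to serious psoriasis; n=3 per group. Cream with 0.05% compound or vehicle cream smeared on lesions. Head and neck tissue sections taken after 29 days of treatment and HE-stained. Baker pathological score from 5 random fields, given as mean and SD. Epidermal thickness from 8 random fields, given as mean ± SEM.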

Mus musculus [5] = species: Mus musculus; assay: Antipsoriatic activity in K14-VEGF transgenic mouse model of psoriasis assessed as reduction in infiltrated lymphocytes at 0.05% applied tropically over lesion for continuous 29 days by H and E staining method relative to vehicle control; type: functional, organism-based; in short: as §1
Mus musculus [6] = species: Mus musculus; assay: Antipsoriatic activity in K14-VEGF transgenic mouse model of psoriasis assessed as upper left quadrant DC cells expressing FLT3 and CD11c in psoriatic plaque lesion at 0.05% applied tropically over lesion for continuous 29 days by flow cytometric analysis (reference value: 8.83%); type: functional
Mus musculus [7] = species: Mus musculus; assay: Antipsoriatic activity in K14-VEGF transgenic mouse model of psoriasis assessed as decrease in CD8 expression in psoriatic lesion at 0.05% applied tropically over lesion for continuous 29 days by immunohistochemical analysis relative to vehicle control; type: functional; set-up: scale not given: the % may be the effect or the level left
In short: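 K14-VEGF mice were treated topically with 0.05% cream or vehicle for 29 days, n=3 per group. Ear skin was paraffin-embedded, cut into 4-µm sections and immunostained. Staining was quantified in 5 random fields, reported as mean ± SD.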

Mus musculus [8] = species: Mus musculus; assay: Antipsoriatic activity in K14-VEGF transgenic mouse model of psoriasis assessed as lower left quadrant FLT3+/CD11c+/MHC-II+ mDC cells in psoriatic plaque lesion at 0.05% applied tropically over lesion for continuous 29 days by flow cytometric analysis (reference value: 0%)

Activity [1]: 16.7% | inhibition [2]: Active
SMILES: CC(C)(C)c1cc(NC(=O)Nc2ccc(Oc3ncnc4[nH]ncc34)c(F)c2)no1
Activity (Mus musculus [3]): Active | Activity (Mus musculus [4]): Active | Activity (Mus musculus [5]): Active | Activity (Mus musculus [6]): 5.18% | Activity (Mus musculus [7]): 79% | Activity (Mus musculus [8]): 0%
